PREPL inh: human PREPL enzyme inhibition; recombinant PREPL, fluorescence polarization activity-based probe; inhibition, % at 5.96 µM; 320,000 compounds, 0.68% hits; in the data active = inhibition above about 43%;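 note: 0% = enzyme with DMSO and 100% = wells lacking enzyme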
ALR H2O2 inh: inhibitors of human sulfhydryl oxidase ALR; 290,000 compounds, 3.8% hits; purified ALR, DTT oxidation, H2O2 HRP-luminol luminescence; inhibition, % (test concentration not listed); P55789;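 active = mean replicate inhibition above about 79%, with every replicate also reaching it, limit read from the data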
Target sequence (P55789 whole entry, looked up): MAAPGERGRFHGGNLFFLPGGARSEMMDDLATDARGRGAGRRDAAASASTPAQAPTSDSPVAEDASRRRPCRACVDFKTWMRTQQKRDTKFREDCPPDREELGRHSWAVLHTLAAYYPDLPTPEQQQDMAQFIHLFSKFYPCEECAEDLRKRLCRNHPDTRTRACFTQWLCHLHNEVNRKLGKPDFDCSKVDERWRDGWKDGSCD
RBBP9 inh: human RBBP9 hydrolase inhibition; O75884; recombinant RBBP9, FP-Rh probe fluorescence polarization; inhibition, % at 7.94 µM; 220,000 compounds, 0.2% hits; AID 1515;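 active = inhibition above the campaign mean of all tested compounds plus 3 SD, cut at about 14% in these data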;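 note: plate controls were DMSO wells with RBBP9 for no effect and wells lacking RBBP9 protein for full effect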
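System: RBBP9 protein / Buffer or medium: Tris/NaCl buffer pH 8.0 with 0.1% Pluronic / Probe or stimulus: Serine-hydrolase probe FP-Rh, 375 nM pre-mixing / Dosing: 7.94 µM single dose, 0.794% DMSO / Times: enzyme-compound preincubation 30 min, then probe labeling 45 min, 25 °C / Technique: fluorescence polarization (mP), excitation 525 nm, emission 598 nm / Replication: singlicate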
Rin1 Abl inh: blocks binding of human Rin1 to Abl | P00519+Q13671 | inhibition, % at 7.35 µM | TR-FRET Rin1/Abl binding, biochemical | 360,000 compounds, 0.4% hits; in the data active = inhibition above about 5%, passing the limit was not always enough
UBC13 inh: inhibitors of human UBC13 polyubiquitin chain formation | 330,000 compounds, 0.47% hits | TR-FRET | inhibition, % at 20 µM | P61088 | AID 485273; in the data active = inhibition above about 45%, passing the limit was not always enough
Target sequence (P61088 whole entry, looked up): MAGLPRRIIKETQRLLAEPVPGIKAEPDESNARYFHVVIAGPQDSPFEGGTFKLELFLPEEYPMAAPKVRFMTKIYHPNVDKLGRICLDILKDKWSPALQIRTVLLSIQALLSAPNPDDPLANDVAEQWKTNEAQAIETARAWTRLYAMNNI
UBC9 SUMO inh: SUMOylation inhibition | P63279 | HTRF SUMOylation assay, SAE1/SAE2 + UBC9, in vitro | inhibition, % at 35 µM | 290,000 compounds, 0.36% hits; in the data active = inhibition above about 50%, passing the limit was not always enough
Target sequence (P63279 whole entry, looked up): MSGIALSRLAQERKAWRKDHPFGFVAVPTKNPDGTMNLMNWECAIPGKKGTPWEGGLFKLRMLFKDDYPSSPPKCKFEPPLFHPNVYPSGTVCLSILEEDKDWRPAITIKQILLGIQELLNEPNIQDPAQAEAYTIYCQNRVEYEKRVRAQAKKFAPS
The depositor's hits bear a star; ? = inconclusive; nt = no result given. A selection: hits, their analogues and other compounds. The true share with any hit is near 4.3%.

SMILES	PREPL inh	ALR H2O2 inh	RBBP9 inh	Rin1 Abl inh	UBC13 inh	UBC9 SUMO inh
O=C(NNC(=O)c1ccc(Oc2ccc(C3SCCS3)cc2)o1)c1ccc(Cl)cc1	-4	11	-6	-2	-4	7
S=C(NCCCc1cnc[nH]1)NCCCN(Cc1ccc(Cl)cc1)c1ccc(Br)cn1	nt	nt	nt	-1	nt	nt
CCN(CC)c1nc(C=Cc2ccc(N(C)C)cc2)c2nccnc2n1	nt	nt	nt	-6	nt	nt
CCn1nc(NS(=O)(=O)c2ccccc2)c2cc3cc(C)ccc3nc21	11	81*	nt	0	-12	-11
CCCCc1c(O)nc(SCC(=O)Nc2ccc3c(c2)CCC3)[nH]c1=O	-7	99*	-8	2	-8	-6
Nc1ccc2c(c1)COc1ccccc1O2	16	99*	-4	-3	-5	3
COc1ccc(-c2cc(-c3c(O)c(OC)c4occc4c3OC)[nH]n2)cc1	28	-36	2	0	2	-3
Cc1cc(SCC(=O)NC(=O)NCc2ccco2)nc2ccccc12	-18	98*	-6	-3	14	11
Cn1nnnc1SCc1ccc(C(=O)Nc2nccs2)cc1	4	99*	-1	1	6	26
Cc1ccc2[nH]cc(CCNC(=O)Nc3ccccc3)c2c1	10	98*	5	3	10	9
Cc1ccc(/C=N/n2c(-c3cccnc3)n[nH]c2=S)s1	2	76*	-3	-4	3	-1
CC(Oc1ccc2c(c1)oc(=O)c1ccccc12)C(=O)NCCN1CCOCC1 (centres undefined)	32	-2	nt	5	11	-3
Cc1ccc(S(=O)(=O)/N=C(/Nc2ccc([N+](=O)[O-])cc2[N+](=O)[O-])c2ccccc2)cc1	8	-21	nt	2	-42	nt
CC(=O)c1cccc(-c2ccnc3c2CC(C(=O)Nc2ccc(Cl)c(C(F)(F)F)c2)O3)c1 (centres undefined)	nt	nt	nt	0	nt	nt
O=C(Nc1ccc([N+](=O)[O-])cc1)c1cccc([N+](=O)[O-])c1	nt	nt	nt	-5	nt	nt
COCCn1c(=S)[nH]c2ccc(N(C)C)cc2c1=O	9	97*	3	-1	-8	37
O=[N+]([O-])c1ccc2nc(C3CCCCC3)[nH]c2c1	-8	97*	nt	-2	5	10
CN(C)c1ccc(NC(=O)CN2CCN(CC(=O)Nc3ccc(F)cc3)CC2)cc1	24	99*	-5	0	5	-16
Cc1ccc(S(=O)(=O)N2[C@@H](c3ccc(F)cc3)C(C(=O)O)=CC[C@H]2c2cccs2)cc1	25	6	nt	1	-14	nt
O=C(/C=C/c1ccc(OC2CSC2)cc1)c1ccccc1	9	83*	-6	3	7	3
COc1cccc(C(=O)Nc2cc(Cl)c(O)c(Cl)c2)c1	17	89*	-6	2	5	2
CSC(=NC#N)N1CCN(c2ccc(Cl)cc2)CC1	1	97*	-1	4	1	23
COc1ccc(CN(C)C(=O)c2ccc3c(=O)n4c(nc3c2)CCC4)cc1	18	0	nt	2	0	-1
Cc1c(C(=O)NCc2cccnc2)sc2nc(-c3ccccc3)cn12	-17	90*	nt	0	3	5
CCc1c(O)nc(SCC(=O)Nc2ccc3c(c2)CCC3)[nH]c1=O	-16	100*	-3	-5	0	-19
SMILES	PREPL inh	ALR H2O2 inh	RBBP9 inh	Rin1 Abl inh	UBC13 inh	UBC9 SUMO inh
COC(=O)c1ccc(-n2cc(-c3ccc(OC)cc3)[nH]c2=S)cc1	-2	88*	-11	1	nt	8
CC1CCN(C(=O)Cn2nnc(-c3ccc(C(C)C)cc3)n2)CC1	nt	7	nt	0	-2	3
CC(=O)NNc1nc(-c2ccc(C)cc2)cs1	-12	83*	-1	4	-5	-12
Cc1occc1C(=O)NCCc1ccc(Cl)cc1	3	96*	-14	2	-2	12
CC(C)(C)NC(=O)CSc1nc2ccc(Nc3nc(N4CCOCC4)nc(N4CCOCC4)n3)cc2s1	21	99*	-1	-5	6	-6
CCNC(=O)c1sc(=S)n(CC)c1N	10	99*	-3	-5	-7	-20
Cc1ccc2nc(SCC(=O)NCc3ccco3)c(C)cc2c1	10	98*	-1	0	-1	14
CC(C)Oc1cccc(C(=O)N/N=C/c2coc3ccccc3c2=O)c1	nt	98*	nt	-1	2	8
CN(C)/C=C(\C#N)C(=O)Nc1ccc(O)cc1F	9	99*	8	0	4	0
COc1cc(/C=C2/C(=N)N3C(=NC2=O)SN=C3S(C)(=O)=O)ccc1OS(=O)(=O)c1ccc(C)cc1	-6	54	nt	0	-16	16
Cc1cc(/C=C2\SC(=O)N(C)C2=O)c(C)n1-c1ccc(O)cc1	16	15	nt	-5	-7	74*
Cc1ccnc(NC(=O)c2cc(-c3ccc(Cl)s3)nc3ccccc23)c1	5	1	nt	2	?	nt
O=C(Nc1ccc(Cc2ccncc2)cc1)c1cccc([N+](=O)[O-])c1	12	-1	-12	3	-6	11
COC(=O)CCCC[C@H]1SC[C@H]2NC(=O)N[C@]21O	1	2	-3	nt	-2	-9
CC1(C)Cc2c(cnn2-c2ccc(F)cc2)C(NC(=O)CCCN2CCCCC2=O)C1 (centres undefined)	4	-2	nt	1	1	-11
C(=NNc1nnn(Cc2ccccc2)n1)c1ccccc1	nt	nt	nt	-2	nt	nt
O=C(c1ccc(CS(=O)(=O)c2ccc(Br)cc2)o1)N1CCCC1	-10	96*	-1	0	3	21
Cc1ccc(C)c(NC(=O)CSc2nc3ccc(N4C(=O)c5ccccc5C4=O)cc3s2)c1	-6	86*	-7	0	9	17
CCN1CCN(c2ccc(N=Cc3ccc(O)cc3O)cc2)CC1	36	99*	-1	0	-6	8
Cc1cc(NCCO)c2cc(O)ccc2n1	6	4	-5	-1	12	57*
S=C(NNC(=S)Nc1ccccc1)Nc1ccccc1	8	2	nt	-1	-4	-8
Oc1ccc(Br)cc1CNc1cccc2cccnc12	28	nt	nt	-2	-140	76
CCN(CC)c1ccc(NC(=O)C2=CCN(S(=O)(=O)c3ccc(F)cc3)CC2)c(C)c1	6	87*	-7	-3	5	8
CN(CC(=O)NCc1cccs1)S(=O)(=O)c1cccc2cccnc12	-7	94*	-11	0	-5	-1
CCOc1cccc(C2C(C(=O)c3ccc(C)o3)=C(O)C(=O)N2c2nnc(C)s2)c1 (centres undefined)	nt	nt	nt	3	nt	nt
COc1ccc(OC)c(-c2csc(CCn3nc(C)cc3C)n2)c1	4	nt	-7	2	2	10
CCOC(=O)/C(=N\Nc1ccccc1Cl)N1CC(C)OC(C)C1 (centres undefined)	16	nt	4	0	-17	-35
